According to ChEMBL document CHEMBL3745647, “Design, synthesis and biological evaluation of pyrazolyl-nitroimidazole derivatives as potential EGFR/HER-2 kinase inhibitors” (Bioorg Med Chem Lett, 2016):

Tests used:
HepG2 = experiment: Antiproliferative activity against human HepG2 cells after 12 hrs by MTT assay; type: functional, cell-based; settings: HepG2, 12 h
[1] = molecular target: Receptor tyrosine-protein kinase erbB-2 (Homo sapiens, UniProt P04626); experiment: Inhibition of His-tagged human HER-2 cytoplasmic domain (676-1245 aa) (unknown origin) assessed as inhibition of autophosphorylation by TR-fluorometry
[2] = molecular target: Epidermal growth factor receptor (Homo sapiens, UniProt P00533); experiment: Inhibition of His-tagged EGFR cytoplasmic domain (645-1186 aa) (unknown origin) assessed as inhibition of autophosphorylation by TR-fluorometry
[3] = Antiproliferative activity against mouse B16F10 cells after 12 hrs by MTT assay; type: functional, cell-based; settings: B16-F10, 12 h
HeLa [4] = experiment: Antiproliferative activity against human HeLa cells after 12 hrs by MTT assay; type: functional, cell-based
MCF7 = experiment: Antiproliferative activity against human MCF7 cells after 12 hrs by MTT assay; type: functional, cell-based; settings: MCF7, 12 h
[5] = Cytotoxicity against human HEK293T cells for 24 hrs by MTT assay; type: cell-based, HEK-293T
In short: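 293T human kidney epithelial cells exposed to multiple concentrations and viability read by MTT.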

HeLa [6] = experiment: Induction of apoptosis in human HeLa cells assessed as early apoptotic cells at 0.13 uM after 48 hrs by annexin-V-FITC/PI staining based flow cytometry (reference value: 0.889%); type: functional
In short: (§1)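 HeLa cells treated at 0.13, 0.26, 0.52 or 1.04 µM for 48 h, then collected and stained with annexin V-FITC/PI for flow cytometry. Early apoptotic cells are annexin V+/PI− (lower right quadrant) and late apoptotic cells are annexin V+/PI+ (upper right quadrant). Data are mean ± S.E.M. of three independent experiments.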

HeLa [7] = experiment: Induction of apoptosis in human HeLa cells assessed as early apoptotic cells at 0.52 uM after 48 hrs by annexin-V-FITC/PI staining based flow cytometry (reference value: 0.889%); type: functional; in short: as §1
HeLa [8] = experiment: Induction of apoptosis in human HeLa cells after 48 hrs by annexin-V-FITC/PI staining based flow cytometry; type: functional, cell-based; in short: as §1
HeLa [9] = experiment: Induction of apoptosis in human HeLa cells assessed as necrotic cells at 1.04 uM after 48 hrs by annexin-V-FITC/PI staining based flow cytometry (reference value: 3.82%); type: functional; in short: as §1
HeLa [10] = experiment: Induction of apoptosis in human HeLa cells assessed as late apoptotic cells at 0.26 uM after 48 hrs by annexin-V-FITC/PI staining based flow cytometry (reference value: 8.52%); type: functional; in short: as §1
HeLa [11] = experiment: Induction of apoptosis in human HeLa cells assessed as necrotic cells at 0.52 uM after 48 hrs by annexin-V-FITC/PI staining based flow cytometry (reference value: 3.82%); type: functional; in short: as §1
HeLa [12] = experiment: Induction of apoptosis in human HeLa cells assessed as viable cells at 0.26 uM after 48 hrs by annexin-V-FITC/PI staining based flow cytometry (reference value: 86.8%); type: functional; settings: read-out: Activity; in short: as §1
HeLa [13] = experiment: Induction of apoptosis in human HeLa cells assessed as necrotic cells at 0.13 uM after 48 hrs by annexin-V-FITC/PI staining based flow cytometry (reference value: 3.82%); type: functional; in short: as §1
HeLa [14] = experiment: Induction of apoptosis in human HeLa cells assessed as early apoptotic cells at 1.04 uM after 48 hrs by annexin-V-FITC/PI staining based flow cytometry (reference value: 0.889%); type: functional; in short: as §1
HeLa [15] = experiment: Induction of apoptosis in human HeLa cells assessed as late apoptotic cells at 0.13 uM after 48 hrs by annexin-V-FITC/PI staining based flow cytometry (reference value: 8.52%); type: functional; in short: as §1
HeLa [16] = experiment: Induction of apoptosis in human HeLa cells assessed as late apoptotic cells at 0.52 uM after 48 hrs by annexin-V-FITC/PI staining based flow cytometry (reference value: 8.52%); type: functional; in short: as §1
HeLa [17] = experiment: Induction of apoptosis in human HeLa cells assessed as late apoptotic cells at 1.04 uM after 48 hrs by annexin-V-FITC/PI staining based flow cytometry (reference value: 8.52%); type: functional; in short: as §1
HeLa [18] = experiment: Induction of apoptosis in human HeLa cells assessed as necrotic cells at 0.26 uM after 48 hrs by annexin-V-FITC/PI staining based flow cytometry (reference value: 3.82%); type: functional; in short: as §1
HeLa [19] = experiment: Induction of apoptosis in human HeLa cells assessed as viable cells at 0.52 uM after 48 hrs by annexin-V-FITC/PI staining based flow cytometry (reference value: 86.8%); type: functional; settings: read-out: Activity; in short: as §1
HeLa [20] = experiment: Induction of apoptosis in human HeLa cells assessed as viable cells at 0.13 uM after 48 hrs by annexin-V-FITC/PI staining based flow cytometry (reference value: 86.8%); type: functional; settings: read-out: Activity; in short: as §1
HeLa [21] = experiment: Induction of apoptosis in human HeLa cells assessed as early apoptotic cells at 0.26 uM after 48 hrs by annexin-V-FITC/PI staining based flow cytometry (reference value: 0.889%); type: functional; in short: as §1
HeLa [22] = experiment: Induction of apoptosis in human HeLa cells assessed as viable cells at 1.04 uM after 48 hrs by annexin-V-FITC/PI staining based flow cytometry (reference value: 86.8%); type: functional; settings: read-out: Activity; in short: as §1

Epidermal growth factor receptor, sequence (P00533 whole entry, the tested form may be a part): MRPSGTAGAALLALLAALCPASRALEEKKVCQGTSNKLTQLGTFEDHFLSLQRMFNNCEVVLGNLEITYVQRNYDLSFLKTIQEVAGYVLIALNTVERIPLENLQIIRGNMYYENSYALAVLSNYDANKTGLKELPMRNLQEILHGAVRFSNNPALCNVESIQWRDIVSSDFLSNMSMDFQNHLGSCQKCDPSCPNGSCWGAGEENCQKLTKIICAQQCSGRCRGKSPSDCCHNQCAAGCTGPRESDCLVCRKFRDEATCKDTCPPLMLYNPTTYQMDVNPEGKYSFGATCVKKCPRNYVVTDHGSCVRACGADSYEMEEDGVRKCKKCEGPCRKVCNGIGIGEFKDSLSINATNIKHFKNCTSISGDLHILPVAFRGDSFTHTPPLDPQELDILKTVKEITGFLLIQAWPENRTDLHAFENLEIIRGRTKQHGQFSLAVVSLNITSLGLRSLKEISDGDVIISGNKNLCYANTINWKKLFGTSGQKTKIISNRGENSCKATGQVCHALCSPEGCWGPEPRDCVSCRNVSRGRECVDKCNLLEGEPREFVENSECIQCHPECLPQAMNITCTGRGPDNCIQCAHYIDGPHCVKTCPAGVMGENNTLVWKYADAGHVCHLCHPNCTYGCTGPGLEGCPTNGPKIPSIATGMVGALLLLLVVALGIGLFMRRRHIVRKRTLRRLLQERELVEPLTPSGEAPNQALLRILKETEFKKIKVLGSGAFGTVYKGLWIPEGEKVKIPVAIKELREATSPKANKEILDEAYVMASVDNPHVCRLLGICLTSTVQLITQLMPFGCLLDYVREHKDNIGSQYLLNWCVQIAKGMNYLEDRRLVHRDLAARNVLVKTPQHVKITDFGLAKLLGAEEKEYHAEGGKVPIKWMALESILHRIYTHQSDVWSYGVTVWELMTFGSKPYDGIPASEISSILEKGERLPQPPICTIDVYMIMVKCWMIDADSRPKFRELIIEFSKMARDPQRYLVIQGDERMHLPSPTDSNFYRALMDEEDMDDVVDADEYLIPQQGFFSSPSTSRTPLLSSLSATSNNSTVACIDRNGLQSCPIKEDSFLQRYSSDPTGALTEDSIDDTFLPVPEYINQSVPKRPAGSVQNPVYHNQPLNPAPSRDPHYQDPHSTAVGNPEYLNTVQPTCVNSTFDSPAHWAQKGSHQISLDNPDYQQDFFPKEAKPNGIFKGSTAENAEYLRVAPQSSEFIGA
Receptor tyrosine-protein kinase erbB-2, sequence (P04626 whole entry, the tested form may be a part): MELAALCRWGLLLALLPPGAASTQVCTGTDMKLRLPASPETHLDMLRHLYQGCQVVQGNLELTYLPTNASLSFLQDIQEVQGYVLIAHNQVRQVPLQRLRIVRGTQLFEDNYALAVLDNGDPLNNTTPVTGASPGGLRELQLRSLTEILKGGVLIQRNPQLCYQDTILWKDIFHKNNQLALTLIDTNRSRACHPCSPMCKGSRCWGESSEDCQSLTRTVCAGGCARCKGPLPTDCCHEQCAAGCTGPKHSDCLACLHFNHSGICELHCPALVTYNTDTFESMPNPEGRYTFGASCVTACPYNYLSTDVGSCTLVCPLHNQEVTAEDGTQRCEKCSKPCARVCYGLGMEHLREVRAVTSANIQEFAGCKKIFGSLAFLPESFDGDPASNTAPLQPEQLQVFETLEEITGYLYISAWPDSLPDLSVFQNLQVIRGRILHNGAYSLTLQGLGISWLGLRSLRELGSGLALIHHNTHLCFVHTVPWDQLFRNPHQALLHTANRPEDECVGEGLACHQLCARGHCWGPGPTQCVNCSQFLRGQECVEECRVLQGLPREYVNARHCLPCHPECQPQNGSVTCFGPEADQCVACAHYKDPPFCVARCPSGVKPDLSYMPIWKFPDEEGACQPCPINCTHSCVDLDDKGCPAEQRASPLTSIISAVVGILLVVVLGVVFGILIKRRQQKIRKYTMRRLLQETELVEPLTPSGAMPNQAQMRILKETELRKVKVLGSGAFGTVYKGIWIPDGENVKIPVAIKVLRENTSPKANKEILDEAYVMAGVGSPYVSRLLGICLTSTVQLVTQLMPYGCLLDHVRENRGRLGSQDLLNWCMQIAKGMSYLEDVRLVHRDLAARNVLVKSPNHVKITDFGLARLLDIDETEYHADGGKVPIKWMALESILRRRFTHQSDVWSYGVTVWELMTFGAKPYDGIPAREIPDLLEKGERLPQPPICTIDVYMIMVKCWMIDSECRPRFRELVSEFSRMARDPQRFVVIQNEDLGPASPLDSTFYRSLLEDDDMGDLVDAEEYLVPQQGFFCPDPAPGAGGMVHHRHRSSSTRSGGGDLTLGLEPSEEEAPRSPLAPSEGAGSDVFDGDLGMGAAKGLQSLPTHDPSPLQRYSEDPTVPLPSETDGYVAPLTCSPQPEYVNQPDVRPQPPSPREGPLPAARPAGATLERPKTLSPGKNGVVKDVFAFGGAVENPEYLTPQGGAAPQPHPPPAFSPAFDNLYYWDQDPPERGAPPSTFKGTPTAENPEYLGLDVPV

Row | SMILES | IC50 (HepG2) [µM] | IC50 [1] [µM] | IC50 ([2]; read-out: IC50) [µM] | IC50 ([2]; read-out: pIC50 (converted)) [µM] | IC50 (HeLa [4]) [µM] | IC50 (MCF7) [µM] | IC50 [3] [µM] | CC50 at 24 h [5] [µM] | further results
1 | CC(=O)N1N=C(c2ccccc2)CC1c1ccc(C(=O)OCCn2c([N+](=O)[O-])cnc2C)cc1 (stereo unspecified) | 42.2 | 14 | 9.58 | 9.59 | 48.8 | 58.2 | 62.7 |  | 
2 | CC(=O)N1N=C(c2ccc(C)cc2)CC1c1ccc(C(=O)OCCn2c([N+](=O)[O-])cnc2C)cc1 (stereo unspecified) | 50.2 | 13.2 | 10.9 | 10.9 | 76.8 | 70.7 | > 100 |  | 
3 | COc1ccc(C2=NN(C(C)=O)C(c3ccc(C(=O)OC(C)Cn4c([N+](=O)[O-])cnc4C)cc3)C2)cc1 (stereo unspecified) | 25.2 | 12 | 21.3 | 21.3 | 35.1 | 28 | 40.6 |  | 
4 | CCOc1ccc(C2=NN(C(C)=O)C(c3ccc(C(=O)OC(C)Cn4c([N+](=O)[O-])cnc4C)cc3)C2)cc1 (stereo unspecified) | 38.8 | 18.1 | 26.9 | 27 | 47.6 | 40.6 | 46.6 |  | 
5 | C#Cc1cccc(Nc2ncnc3cc(OCCOC)c(OCCOC)cc23)c1 [ERLOTINIB] |  |  |  |  |  |  |  | 105 | 
6 | COc1ccc(C2=NN(C(C)=O)C(c3ccc(C(=O)OCCn4c([N+](=O)[O-])cnc4C)cc3)C2)cc1 (stereo unspecified) | 15.8 | 17.3 | 8.54 | 8.55 | 27.9 | 30.2 | 36.2 |  | 
7 | CCOc1ccc(C2=NN(C(C)=O)C(c3ccc(C(=O)OCCn4c([N+](=O)[O-])cnc4C)cc3)C2)cc1 (stereo unspecified) | 19.3 | 14.9 | 15.2 | 15.2 | 31.4 | 20.6 | 38.9 |  | 
8 | CC(=O)N1N=C(c2ccccc2)CC1c1ccc(C(=O)OC(C)Cn2c([N+](=O)[O-])cnc2C)cc1 (stereo unspecified) | 43.8 | 17 | 12.2 | 12.2 | 45.2 | 49.9 | 68.2 |  | 
9 | CC(=O)N1N=C(c2ccc(Cl)cc2)CC1c1ccc(C(=O)OC(C)Cn2c([N+](=O)[O-])cnc2C)cc1 (stereo unspecified) | 12.2 | 9.96 | 9.26 | 9.27 | 15.6 | 8.82 | 22.2 |  | 
10 | CC(=O)N1N=C(c2ccc(C)cc2)CC1c1ccc(C(=O)OC(C)Cn2c([N+](=O)[O-])cnc2C)cc1 (stereo unspecified) | 58.1 | 18.9 | 25.6 | 25.6 | 72.1 | 92.1 | > 100 |  | 

The remaining compounds from weak to strong by IC50 (HepG2), led by results:

Row | IC50 (HepG2) [µM] | IC50 [1] [µM] | IC50 ([2]; read-out: IC50) [µM] | IC50 ([2]; read-out: pIC50 (converted)) [µM] | IC50 (HeLa [4]) [µM] | IC50 (MCF7) [µM] | SMILES | IC50 [3] [µM] | CC50 at 24 h [5] [µM] | further results
11 | 9.98 | 12.7 | 10.7 | 10.7 | 25.6 | 9.77 | CC(=O)N1N=C(c2ccc(I)cc2)CC1c1ccc(C(=O)OC(C)Cn2c([N+](=O)[O-])cnc2C)cc1 (stereo unspecified) | 19.1 |  | 
12 | 9.02 | 8.27 | 5.96 | 5.97 | 11.8 | 8.92 | CC(=O)N1N=C(c2ccc(Br)cc2)CC1c1ccc(C(=O)OC(C)Cn2c([N+](=O)[O-])cnc2C)cc1 (stereo unspecified) | 10.8 |  | 
13 | 8.89 | 8.54 | 6.58 | 6.59 | 7.42 | 5.21 | CC(=O)N1N=C(c2ccc(F)cc2)CC1c1ccc(C(=O)OC(C)Cn2c([N+](=O)[O-])cnc2C)cc1 (stereo unspecified) | 15.5 |  | 
14 | 6.28 | 2.75 | 1.26 | 1.26 | 7.53 | 4.85 | CC(=O)N1N=C(c2ccc(I)cc2)CC1c1ccc(C(=O)OCCn2c([N+](=O)[O-])cnc2C)cc1 (stereo unspecified) | 11.8 |  | 
15 | 3.82 | 3.45 | 4.13 | 4.13 | 2.82 | 5.56 | CC(=O)N1N=C(c2ccc(Br)cc2)CC1c1ccc(C(=O)OCCn2c([N+](=O)[O-])cnc2C)cc1 (stereo unspecified) | 13.1 |  | 
16 | 3.62 | 3.53 | 1.45 | 1.45 | 3.78 | 3.33 | CC(=O)N1N=C(c2ccc([N+](=O)[O-])cc2)CC1c1ccc(C(=O)OC(C)Cn2c([N+](=O)[O-])cnc2C)cc1 (stereo unspecified) | 12.2 | 168 | 
17 | 3.31 | 4.1 | 7.37 | 7.38 | 4.13 | 2.27 | CC(=O)N1N=C(c2ccc(Cl)cc2)CC1c1ccc(C(=O)OCCn2c([N+](=O)[O-])cnc2C)cc1 (stereo unspecified) | 4.82 | 138 | 
18 | 2.21 | 5.62 | 6.67 | 6.68 | 0.42 | 2.18 | CC(=O)N1N=C(c2ccc(C(F)(F)F)cc2)CC1c1ccc(C(=O)OC(C)Cn2c([N+](=O)[O-])cnc2C)cc1 (stereo unspecified) | 5.87 | 92.6 | 
19 | 1.89 | 4.07 |  |  | 2.45 | 1.67 | CC(=O)N1N=C(c2ccc(F)cc2)CC1c1ccc(C(=O)OCCn2c([N+](=O)[O-])cnc2C)cc1 (stereo unspecified) | 4.19 | 118 | 
20 | 1.75 | 2.06 | 0.6 | 0.601 | 0.15 | 1.13 | CC(=O)N1N=C(c2ccc([N+](=O)[O-])cc2)CC1c1ccc(C(=O)OCCn2c([N+](=O)[O-])cnc2C)cc1 (stereo unspecified) | 0.38 | 78.8 | 
21 | 0.33 | 0.51 | 0.26 |  | 0.13 | 0.96 | CC(=O)N1N=C(c2ccc(C(F)(F)F)cc2)CC1c1ccc(C(=O)OCCn2c([N+](=O)[O-])cnc2C)cc1 (stereo unspecified) | 0.19 | 98.9 | Activity (HeLa [6]): 3.72%; Activity (HeLa [7]): 36.2%; Activity (HeLa [8]): Dose-dependent effect; Activity (HeLa [9]): 0.43%; Activity (HeLa [10]): 21.9%; Activity (HeLa [11]): 0.988%; viability at 0.26 µM (HeLa [12]): 50.7%; Activity (HeLa [13]): 1.88%; Activity (HeLa [14]): 54.2%; Activity (HeLa [15]): 20.5%; Activity (HeLa [16]): 20.7%; Activity (HeLa [17]): 26.7%; Activity (HeLa [18]): 0.688%; viability at 0.52 µM (HeLa [19]): 42.1%; viability at 0.13 µM (HeLa [20]): 73.9%; Activity (HeLa [21]): 26.7%; viability at 1.04 µM (HeLa [22]): 18.6%
22 | 0.27 |  |  |  | 0.12 | 0.47 | CS(=O)(=O)CCNCc1ccc(-c2ccc3ncnc(Nc4ccc(OCc5cccc(F)c5)c(Cl)c4)c3c2)o1 [LAPATINIB] | 0.21 | 123 | 
